The chains are these.
B1: tRNA (parent)
chain: GUUCCGUUGGCGUAAUGGUAACGCGUCUCCCUCCUAAGGAGAAGACUGCGGGUUCGAGUCCCGUACGGAACG

This sample holds only a part of the variants without activity.

For 37 variants, yeast fitness results are on record in the RNAGym collection of RNA variant scans (doi:10.1126/science.aae0568).

The variants in this series derive from B1. The series is described as follows: yeast fitness relative to wild type (ratio to wild type); higher = fitter; tRNA-Arg(CCU), competitive growth, 37 C, YPD. The procedure, abridged: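 Variants of the tRNA-Arg(CCU) gene, chemically synthesised with a 3% per-site mutation rate at 69 sites, were placed at the native genomic locus in Saccharomyces cerevisiae. The pooled strains were competed in YPD at 37°C for 24 hours in six parallel replicates. Gene amplicons from the start population and from each end population were read by 100-nucleotide paired-end sequencing. Darwinian fitness relative to wild type came from changes in genotype frequencies; genotypes needed ≥ 100 starting reads, and estimates < 0.5 were set to 0.5.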
As for GUUCCGUUGGCGUAAUGGUAACGCGUCUCCCUCCUAAGGAGAAGACUGCGGGUUCGAGUCUCGUUUGGAACG [C61U A65U C66U], the yeast fitness is not above 0.5. Next, GUUCCGUUGGCGUAAUGGUAACGCGUCUCCCUCCUAAGGAGAAGACUGCGGGUUCGAGUCCGGUACGCAACG [C62G G68C]: 0.592; GUUCCGUUGGCGUAAUGGUAACGCGUCUCCCUCCUAAGGAGAAGACUGCGGGUUCGAGUCCGGUACGUAACG [C62G G68U]: 0.707; GUUCCGUUGGCGUAAUGGUAACGCGUCUCCCUCCUAAGGAGAAGACUGCGGGUUCGAGUCCGGUACGAAACG [C62G G68A]: 0.56. Next, GUUCCGUUGGCGUAAUGGUAACGCGUCUCCCUCCUAAGGAGAAGACUGCGGGUUCGAGUCUCAUACGGAACG [C61U G63A]: 0.874; GUUCCGUUGGCGUAAUGGUAACGCGUCUCCCUCCUAAGGAGAAGACUGCGGGUUCGAGUCCGGUGCGGAACG [C62G A65G]: 0.811. Then GUUCCGUUGGCGUAAUGGUAACGCGUCUCCCUCCUAAGGAGAAGACUGCGGGUUCGAGUCCGGUCCGGAACG [C62G A65C], with 0.6; and GUUCCGUUGGCGUAAUGGUAACGCGUCUCCCUCCUAAGGAGAAGACUGCGGGUUCGAGUCUCGGACGGAACG [C61U U64G], with 0.674. Turning to GUUCCGUUGGCGUAAUGGUAACGCGUCUCCCUCCUAAGGAGAAGACUGCGGGUUCGAGUCCAGUACGCAACG [C62A G68C], the yeast fitness came out at 0.875. Take GUUCCGUUGGCGUAAUGGUAACGCGUCUCCCUCCUAAGGAGAAGACUGCGGGUUCGAGUCCAGUACGAAACG [C62A G68A]: the yeast fitness worked out at 0.797. On to GUUCCGUUGGCGUAAUGGUAACGCGUCUCCCUCCUAAGGAGAAGACUGCGGGUUCGAGUCCUGUACAGAACG [C62U G67A], for which the yeast fitness was 0.849.

Take GUUCCGUUGGCGUAAUGGUAACGCGUCUCCCUCCUAAGGAGAAGACUGCGGGUUCGAGUCCCCUACGUAACG [G63C G68U]: the yeast fitness turned out to be 0.568. Next, GUUCCGUUGGCGUAAUGGUAACGCGUCUCCCUCCUAAGGAGAAGACUGCGGGUUCGAGUCCCCUACGCAACG [G63C G68C]: 0.761. Then GUUCCGUUGGCGUAAUGGUAACGCGUCUCCCUCCUAAGGAGAAGACUGCGGGUUCGAGUCCAAUACGGAACG [C62A G63A], with 0.578. Then GUUCCGUUGGCGUAAUGGUAACGCGUCUCCCUCCUAAGGAGAAGACUGCGGGUUCGAGUCCACUACGGAACG [C62A G63C], with 0.661. For GUUCCGUUGGCGUAAUGGUAACGCGUCUCCCUCCUAAGGAGAAGACUGCGGGUUCGAGUCUGGUACGGAACG [C61U C62G], the yeast fitness is 0.718. With GUUCCGUUGGCGUAAUGGUAACGCGUCUCCCUCCUAAGGAGAAGACUGCGGGUUCGAGUCUUGUACGGAACG [C61U C62U], the yeast fitness was 0.748.

Regarding GUUCCGUUGGCGUAAUGGUAACGCGUCUCCCUCCUAAGGAGAAGACUGCGGGUUCGAGUCCCAGACGGAACG [G63A U64G], the yeast fitness worked out at 0.8. Then GUUCCGUUGGCGUAAUGGUAACGCGUCUCCCUCCUAAGGAGAAGACUGCGGGUUCGAGUCCGCUUCGGAACG [C62G G63C A65U], with not above 0.5; and GUUCCGUUGGCGUAAUGGUAACGCGUCUCCCUCCUAAGGAGAAGACUGCGGGUUCGAGUCUCGUACCGAACG [C61U G67C], with 0.892; and GUUCCGUUGGCGUAAUGGUAACGCGUCUCCCUCCUAAGGAGAAGACUGCGGGUUCGAGUCCCAUGCGGAACG [G63A A65G], with 0.889. Next, GUUCCGUUGGCGUAAUGGUAACGCGUCUCCCUCCUAAGGAGAAGACUGCGGGUUCGAGUCCGGUACGGCACG [C62G A69C]: 0.617; GUUCCGUUGGCGUAAUGGUAACGCGUCUCCCUCCUAAGGAGAAGACUGCGGGUUCGAGUCGCGUACGGACCG [C61G A70C]: 0.763; GUUCCGUUGGCGUAAUGGUAACGCGUCUCCCUCCUAAGGAGAAGACUGCGGGUUCGAGUCUCGUACGGACCG [C61U A70C]: 0.939. Next, GUUCCGUUGGCGUAAUGGUAACGCGUCUCCCUCCUAAGGAGAAGACUGCGGGUUCGAGUCUCGUACGGAGCG [C61U A70G]: 0.979; GUUCCGUUGGCGUAAUGGUAACGCGUCUCCCUCCUAAGGAGAAGACUGCGGGUUCGAGUCCAGUACGGCACG [C62A A69C]: 0.78; GUUCCGUUGGCGUAAUGGUAACGCGUCUCCCUCCUAAGGAGAAGACUGCGGGUUCGAGUCCAGUACGGUACG [C62A A69U]: 0.652. Take GUUCCGUUGGCGUAAUGGUAACGCGUCUCCCUCCUAAGGAGAAGACUGCGGGUUCGAGUCUCGAACGGGACG [C61U U64A A69G]: the yeast fitness amounted to 0.597. Next, GUUCCGUUGGCGUAAUGGUAACGCGUCUCCCUCCUAAGGAGAAGACUGCGGGUUCGAGUCUCUUACGAAACG [C61U G63U G68A]: 0.529; GUUCCGUUGGCGUAAUGGUAACGCGUCUCCCUCCUAAGGAGAAGACUGCGGGUUCGAGUCCGGUACGGAUCG [C62G A70U]: 0.637.

For GUUCCGUUGGCGUAAUGGUAACGCGUCUCCCUCCUAAGGAGAAGACUGCGGGUUCGAGUCCGGUACGGAGCG [C62G A70G], the yeast fitness was found to be 0.752. Then GUUCCGUUGGCGUAAUGGUAACGCGUCUCCCUCCUAAGGAGAAGACUGCGGGUUCGAGUCUCGUACGGAACG [C61U], with 1.01; and GUUCCGUUGGCGUAAUGGUAACGCGUCUCCCUCCUAAGGAGAAGACUGCGGGUUCGAGUCCUGUCCGGAACG [C62U A65C], with 0.914. Then GUUCCGUUGGCGUAAUGGUAACGCGUCUCCCUCCUAAGGAGAAGACUGCGGGUUCGAGUCCUGUGCGGAACG [C62U A65G], with 0.886; and GUUCCGUUGGCGUAAUGGUAACGCGUCUCCCUCCUAAGGAGAAGACUGCGGGUUCGAGUCCCCUACGGACCG [G63C A70C], with 0.744; and GUUCCGUUGGCGUAAUGGUAACGCGUCUCCCUCCUAAGGAGAAGACUGCGGGUUCGAGUCCAGUUUGGAACG [C62A A65U C66U], with not above 0.5. Then GUUCCGUUGGCGUAAUGGUAACGCGUCUCCCUCCUAAGGAGAAGACUGCGGGUUCGAGUCCCCUACUGAACG [G63C G67U], with 0.677.
